Published values of several laboratories.
Each line is one published result; the experiments were not run side by side.
Target: NUAK family SNF1-like kinase 2 (NUAK2, Homo sapiens, UniProt Q9H093)
One construct used (Q9H093 1-628): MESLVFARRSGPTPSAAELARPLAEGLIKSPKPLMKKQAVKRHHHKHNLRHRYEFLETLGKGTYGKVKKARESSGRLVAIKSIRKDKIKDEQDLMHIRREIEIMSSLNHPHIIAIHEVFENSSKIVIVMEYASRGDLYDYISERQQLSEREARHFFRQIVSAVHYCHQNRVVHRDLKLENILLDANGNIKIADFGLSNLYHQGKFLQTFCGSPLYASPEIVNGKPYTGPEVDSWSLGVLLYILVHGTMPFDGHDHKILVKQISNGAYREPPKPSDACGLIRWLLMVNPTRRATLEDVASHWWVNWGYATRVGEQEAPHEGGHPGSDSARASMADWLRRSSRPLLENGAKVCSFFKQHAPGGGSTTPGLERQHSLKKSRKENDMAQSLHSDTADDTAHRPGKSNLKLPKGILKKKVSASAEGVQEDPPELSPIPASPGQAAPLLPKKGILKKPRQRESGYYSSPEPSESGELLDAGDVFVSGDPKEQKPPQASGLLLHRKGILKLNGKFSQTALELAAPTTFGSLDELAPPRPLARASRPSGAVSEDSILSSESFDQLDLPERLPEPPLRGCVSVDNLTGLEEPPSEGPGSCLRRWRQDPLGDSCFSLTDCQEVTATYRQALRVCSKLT

CO[C@@H]1[C@H](N(C)C(=O)c2ccccc2)C[C@H]2O[C@]1(C)n1c3ccccc3c3c4c(c5c6ccccc6n2c5c31)C(=O)NC4  inhibition (enzyme activity; inhibitor; 1 µM): 99%
N#Cc1ccc(NC(=O)Nc2ccccc2)cc1  remaining binding (cell-free assay; competition with immobilised ligand; 25 µM): 77%
C=CC(=O)N1CCC([C@@H]2CCNc3c(C(N)=O)c(-c4ccc(Oc5ccccc5)cc4)nn32)CC1  inhibition (enzyme activity; inhibitor; 1 µM): 24%
COc1ccc2oc(-c3ccc4nc(N)oc4c3)c/c(=N\c3ccccc3NC(=O)CCN)c2c1  remaining binding (binding; 1 µM): 93%
Cc1cc(O)c(-c2ccc([C@@H](C)CN(C)C)cc2)c2c1[nH]c(=O)c1sccc12  inhibition (enzyme activity; inhibitor; 0.1 µM): 3.81%
C[C@]1(O)CCCN(c2nc(Nc3ccc(S(=O)(=O)N[C@H]4CC[C@H](CN5CCN(c6ccc(C7CCC(=O)NC7=O)cc6F)CC5)CC4)cc3Cl)ncc2C(F)(F)F)C1 (stereo partly drawn)  remaining binding (binding; competition with immobilised ligand; 1 µM): 49%
C[C@H]1CC[C@H](n2c3cnccc3c3cnc(Nc4ccc5c(n4)CCN(C(=O)CO)C5)nc32)CC1  remaining signal (cell-free assay; 1 µM): 34%
CC(C)S(=O)(=O)c1ccc2nccc(Nc3ccc4sc(C5CCCC5)nc4c3)c2c1  activity vs control (enzyme activity; inhibitor; 1 µM): 121%
CNS(=O)(=O)c1ccc(Nc2ncc(C(F)(F)F)c(N3CCC[C@](C)(O)C3)n2)c(C)c1  remaining binding (binding; competition with immobilised ligand; 1 µM): 3.9%
CN1CCN(C(=O)c2ccc(NC(=O)Nc3ccc(N(C)c4ccnc(Nc5ccc(CS(C)(=O)=O)cc5)n4)cc3)cc2)CC1  remaining binding (binding; 1 µM): 39%
C1=C/COCc2cc(ccc2OCCN2CCCC2)Nc2nccc(n2)-c2cccc(c2)COC/1  remaining signal (cell-free assay; 0.1 µM): 13%
CCCCC(=O)Nc1ccc(-c2ccc3ncn(CCC)c(=O)c3c2)cn1  remaining binding (binding; competition with immobilised ligand; 0.5 µM): 97%
